Test results from ChEMBL document CHEMBL1150387, “Development and experimental validation of a docking strategy for the generation of kinase-targeted libraries” (J Med Chem, 2008).

What was measured:
[1] = molecular target: Cyclin-dependent kinase 2 (Homo sapiens) (UniProt P24941); assay: Inhibition of CDK2 at 10 uM by HTRF assay relative to control
In short: (§1)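 HTRF kinase assay, one panel of kinases. Inhibitor stock 50 µM in 100% DMSO; tested at 10 µM. ATP and substrate at final levels near Km. Final buffer: 50 mM Hepes/NaOH pH 7.4, 40 µM Na3VO4, 0.005% Tween-20, 1 mM DTT, MnCl2 or MgCl2 at kinase-dependent levels. Started by adding ATP/substrate. Reaction run at room temperature, time varied by kinase. Detection mix in 50 mM Hepes pH 7.4, 0.1% BSA, 150 mM KF, incubated ≥1 h at room temperature. Activity expressed as % of uninhibited control; n=2.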

[2] = molecular target: Tyrosine-protein kinase ABL1 (Homo sapiens) (UniProt P00519); assay: Inhibition of Abl at 10 uM by HTRF assay relative to control; in short: as §1
[3] = molecular target: T1, Calcium/calmodulin-dependent protein kinase type IV (Homo sapiens) (UniProt Q16566); assay: Inhibition of CaMK4 at 10 uM by HTRF assay relative to control; in short: as §1
T1 sequence (whole entry): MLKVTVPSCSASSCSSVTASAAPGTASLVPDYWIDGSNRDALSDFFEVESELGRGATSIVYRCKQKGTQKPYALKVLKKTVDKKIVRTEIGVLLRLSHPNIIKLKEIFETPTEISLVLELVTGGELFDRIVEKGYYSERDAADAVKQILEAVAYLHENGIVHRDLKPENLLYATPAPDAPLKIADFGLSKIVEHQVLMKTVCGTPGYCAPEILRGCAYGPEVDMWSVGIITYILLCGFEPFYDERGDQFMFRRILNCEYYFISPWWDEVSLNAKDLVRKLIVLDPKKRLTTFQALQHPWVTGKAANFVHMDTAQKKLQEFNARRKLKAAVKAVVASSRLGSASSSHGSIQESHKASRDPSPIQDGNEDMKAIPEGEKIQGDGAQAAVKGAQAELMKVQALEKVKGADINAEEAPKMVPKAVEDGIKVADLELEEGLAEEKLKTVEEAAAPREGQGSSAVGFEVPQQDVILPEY

[4] = molecular target: Rho-associated protein kinase 2 (Homo sapiens) (UniProt O75116); assay: Inhibition of ROCK2 at 10 uM by HTRF assay relative to control; in short: as §1
[5] = molecular target: Mitogen-activated protein kinase 14 (Homo sapiens) (UniProt Q16539); assay: Inhibition of p38alpha at 10 uM by HTRF assay relative to control; in short: as §1
[6] = molecular target: Serine/threonine-protein kinase Chk2 (Homo sapiens) (UniProt O96017); assay: Inhibition of CHK2 at 10 uM by HTRF assay relative to control; in short: as §1
[7] = molecular target: Vascular endothelial growth factor receptor 1 (Homo sapiens) (UniProt P17948); assay: Inhibition of FLT1 at 10 uM by HTRF assay relative to control; in short: as §1
[8] = molecular target: T2, Serine/threonine-protein kinase Chk1 (Homo sapiens) (UniProt O14757); assay: Inhibition of CHK1 at 10 uM by HTRF assay relative to control; in short: as §1
T2 sequence (whole entry): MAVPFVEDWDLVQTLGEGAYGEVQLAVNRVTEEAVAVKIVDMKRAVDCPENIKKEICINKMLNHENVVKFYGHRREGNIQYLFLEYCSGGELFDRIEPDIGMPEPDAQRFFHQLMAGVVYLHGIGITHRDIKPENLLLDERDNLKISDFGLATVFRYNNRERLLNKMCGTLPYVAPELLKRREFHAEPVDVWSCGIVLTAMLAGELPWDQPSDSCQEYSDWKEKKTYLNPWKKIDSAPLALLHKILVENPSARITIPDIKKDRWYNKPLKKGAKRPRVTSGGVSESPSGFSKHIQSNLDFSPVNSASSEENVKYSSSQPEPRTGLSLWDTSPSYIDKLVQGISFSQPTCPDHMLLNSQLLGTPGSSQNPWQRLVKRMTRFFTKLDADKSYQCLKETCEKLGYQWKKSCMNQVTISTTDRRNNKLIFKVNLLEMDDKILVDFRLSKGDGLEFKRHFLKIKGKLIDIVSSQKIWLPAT

[9] = molecular target: T3, Mitogen-activated protein kinase 12 (Homo sapiens) (UniProt P53778); assay: Inhibition of p38-gamma at 10 uM by HTRF assay relative to control; in short: as §1
T3 sequence (whole entry): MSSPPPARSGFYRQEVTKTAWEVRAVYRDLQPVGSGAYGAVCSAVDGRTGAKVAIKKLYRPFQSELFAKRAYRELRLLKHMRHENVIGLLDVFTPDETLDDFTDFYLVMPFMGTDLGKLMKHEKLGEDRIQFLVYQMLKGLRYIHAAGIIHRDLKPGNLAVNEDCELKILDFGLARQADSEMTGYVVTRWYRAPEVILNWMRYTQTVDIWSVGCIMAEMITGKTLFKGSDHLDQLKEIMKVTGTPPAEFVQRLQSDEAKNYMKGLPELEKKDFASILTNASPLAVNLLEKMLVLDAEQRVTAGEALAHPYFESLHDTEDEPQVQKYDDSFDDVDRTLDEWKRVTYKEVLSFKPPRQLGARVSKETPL

[10] = molecular target: RAC-alpha serine/threonine-protein kinase (Homo sapiens) (UniProt P31749); assay: Inhibition of AKT1/PKBalpha at 10 uM by HTRF assay relative to control; in short: as §1
[11] = molecular target: Epidermal growth factor receptor (Homo sapiens) (UniProt P00533); assay: Inhibition of EGFR at 10 uM by HTRF assay relative to control; in short: as §1
[12] = molecular target: Cyclin-dependent kinase 1 (Homo sapiens) (UniProt P06493); assay: Inhibition of CDK1 at 10 uM by HTRF assay relative to control; in short: as §1
[13] = molecular target: Mitogen-activated protein kinase 8 (Homo sapiens) (UniProt P45983); assay: Inhibition of JNK1 at 10 uM by HTRF assay relative to control; in short: as §1
[14] = molecular target: Focal adhesion kinase 1 (Homo sapiens) (UniProt Q05397); assay: Inhibition of FAK at 10 uM by HTRF assay relative to control; in short: as §1
[15] = molecular target: Vascular endothelial growth factor receptor 2 (Homo sapiens) (UniProt P35968); assay: Inhibition of KDR at 10 uM by HTRF assay relative to control; in short: as §1
[16] = molecular target: MAP kinase-activated protein kinase 2 (Homo sapiens) (UniProt P49137); assay: Inhibition of MAPKAPK2 at 10 uM by HTRF assay relative to control; in short: as §1

Sequence of Mitogen-activated protein kinase 14 (Homo sapiens) (Q16539 whole entry): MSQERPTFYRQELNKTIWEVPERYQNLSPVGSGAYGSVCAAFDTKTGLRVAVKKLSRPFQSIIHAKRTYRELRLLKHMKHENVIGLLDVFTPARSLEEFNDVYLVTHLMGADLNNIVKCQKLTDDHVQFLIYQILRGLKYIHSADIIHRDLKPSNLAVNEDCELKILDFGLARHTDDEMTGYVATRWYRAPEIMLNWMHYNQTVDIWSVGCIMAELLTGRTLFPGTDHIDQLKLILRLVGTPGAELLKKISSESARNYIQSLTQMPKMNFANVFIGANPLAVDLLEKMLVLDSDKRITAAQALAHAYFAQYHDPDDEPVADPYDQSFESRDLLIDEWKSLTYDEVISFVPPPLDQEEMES
Sequence of RAC-alpha serine/threonine-protein kinase (Homo sapiens) (P31749 whole entry): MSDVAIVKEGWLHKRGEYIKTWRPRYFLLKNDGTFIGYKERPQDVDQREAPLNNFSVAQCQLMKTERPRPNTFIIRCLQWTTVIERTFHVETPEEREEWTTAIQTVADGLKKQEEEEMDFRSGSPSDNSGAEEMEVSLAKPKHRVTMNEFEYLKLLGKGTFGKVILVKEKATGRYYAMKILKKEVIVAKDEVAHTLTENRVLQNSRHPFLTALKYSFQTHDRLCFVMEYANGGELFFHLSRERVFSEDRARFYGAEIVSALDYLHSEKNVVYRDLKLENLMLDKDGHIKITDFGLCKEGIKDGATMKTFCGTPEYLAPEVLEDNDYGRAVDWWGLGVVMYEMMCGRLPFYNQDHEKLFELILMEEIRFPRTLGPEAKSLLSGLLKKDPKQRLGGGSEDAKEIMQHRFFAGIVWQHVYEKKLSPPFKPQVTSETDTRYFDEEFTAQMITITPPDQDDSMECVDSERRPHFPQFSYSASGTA
Sequence of Rho-associated protein kinase 2 (Homo sapiens) (O75116 whole entry, looked up): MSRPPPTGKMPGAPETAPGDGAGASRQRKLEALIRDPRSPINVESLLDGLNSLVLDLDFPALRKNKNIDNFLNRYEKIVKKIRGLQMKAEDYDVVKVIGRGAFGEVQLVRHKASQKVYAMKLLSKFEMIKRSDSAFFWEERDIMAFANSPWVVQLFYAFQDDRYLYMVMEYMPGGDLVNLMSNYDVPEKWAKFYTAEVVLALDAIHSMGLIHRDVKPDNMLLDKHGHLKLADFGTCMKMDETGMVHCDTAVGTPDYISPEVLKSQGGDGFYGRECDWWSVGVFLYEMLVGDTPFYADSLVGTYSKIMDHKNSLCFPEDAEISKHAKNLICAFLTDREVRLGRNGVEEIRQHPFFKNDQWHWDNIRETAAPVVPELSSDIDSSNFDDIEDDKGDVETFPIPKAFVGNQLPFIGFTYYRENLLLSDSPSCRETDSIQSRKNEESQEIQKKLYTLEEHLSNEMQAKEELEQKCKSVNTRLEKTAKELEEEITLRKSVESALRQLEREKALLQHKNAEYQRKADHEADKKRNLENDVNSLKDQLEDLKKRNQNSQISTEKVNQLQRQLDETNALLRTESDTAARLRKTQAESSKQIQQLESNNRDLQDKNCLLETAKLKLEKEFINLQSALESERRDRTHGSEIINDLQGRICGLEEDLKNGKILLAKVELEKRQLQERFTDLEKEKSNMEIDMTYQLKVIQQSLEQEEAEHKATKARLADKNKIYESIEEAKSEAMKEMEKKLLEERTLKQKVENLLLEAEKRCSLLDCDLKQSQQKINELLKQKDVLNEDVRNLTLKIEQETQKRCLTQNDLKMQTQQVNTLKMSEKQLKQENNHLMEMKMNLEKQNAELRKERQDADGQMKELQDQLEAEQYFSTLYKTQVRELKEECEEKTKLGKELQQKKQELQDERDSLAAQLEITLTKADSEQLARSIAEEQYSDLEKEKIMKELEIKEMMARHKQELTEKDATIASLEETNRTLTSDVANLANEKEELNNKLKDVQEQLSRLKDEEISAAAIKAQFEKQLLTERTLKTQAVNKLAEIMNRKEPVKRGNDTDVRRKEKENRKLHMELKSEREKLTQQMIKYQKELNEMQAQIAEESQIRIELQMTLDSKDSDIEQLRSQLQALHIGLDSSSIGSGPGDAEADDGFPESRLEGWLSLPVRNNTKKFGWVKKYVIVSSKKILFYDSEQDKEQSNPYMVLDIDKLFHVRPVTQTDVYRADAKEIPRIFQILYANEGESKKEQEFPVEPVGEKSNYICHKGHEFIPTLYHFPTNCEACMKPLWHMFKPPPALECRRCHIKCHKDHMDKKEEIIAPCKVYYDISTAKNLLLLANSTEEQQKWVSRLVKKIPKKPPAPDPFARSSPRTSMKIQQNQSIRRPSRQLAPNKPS
Sequence of Tyrosine-protein kinase ABL1 (Homo sapiens) (P00519 whole entry): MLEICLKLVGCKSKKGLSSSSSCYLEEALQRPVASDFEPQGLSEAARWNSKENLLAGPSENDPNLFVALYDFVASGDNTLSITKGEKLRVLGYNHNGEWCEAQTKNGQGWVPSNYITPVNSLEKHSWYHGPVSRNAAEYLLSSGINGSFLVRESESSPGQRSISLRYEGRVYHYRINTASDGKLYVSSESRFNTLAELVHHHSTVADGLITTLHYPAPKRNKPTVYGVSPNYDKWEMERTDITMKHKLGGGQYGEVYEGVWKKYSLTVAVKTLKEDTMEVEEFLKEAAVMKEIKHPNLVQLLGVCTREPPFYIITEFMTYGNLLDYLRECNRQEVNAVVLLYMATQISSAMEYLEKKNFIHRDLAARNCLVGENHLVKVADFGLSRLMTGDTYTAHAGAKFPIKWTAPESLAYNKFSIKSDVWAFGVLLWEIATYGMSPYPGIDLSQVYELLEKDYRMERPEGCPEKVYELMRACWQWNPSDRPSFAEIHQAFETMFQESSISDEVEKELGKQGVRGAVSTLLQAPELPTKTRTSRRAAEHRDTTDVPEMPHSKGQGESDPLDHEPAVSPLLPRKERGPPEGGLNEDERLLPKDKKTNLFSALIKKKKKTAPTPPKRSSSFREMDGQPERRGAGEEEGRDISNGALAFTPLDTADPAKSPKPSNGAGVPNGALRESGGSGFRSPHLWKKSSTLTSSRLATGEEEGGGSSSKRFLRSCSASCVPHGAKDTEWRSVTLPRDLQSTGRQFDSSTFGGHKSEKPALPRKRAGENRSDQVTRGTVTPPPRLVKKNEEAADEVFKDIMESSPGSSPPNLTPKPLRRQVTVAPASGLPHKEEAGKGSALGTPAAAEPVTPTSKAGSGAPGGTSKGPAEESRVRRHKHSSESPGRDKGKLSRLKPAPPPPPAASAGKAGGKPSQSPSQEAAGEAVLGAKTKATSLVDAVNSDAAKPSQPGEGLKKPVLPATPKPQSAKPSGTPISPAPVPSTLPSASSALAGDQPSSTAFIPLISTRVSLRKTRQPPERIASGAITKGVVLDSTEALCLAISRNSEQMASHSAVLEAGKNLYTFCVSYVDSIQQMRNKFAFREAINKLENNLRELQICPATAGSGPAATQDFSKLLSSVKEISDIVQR
Sequence of Cyclin-dependent kinase 1 (Homo sapiens) (P06493 whole entry, looked up): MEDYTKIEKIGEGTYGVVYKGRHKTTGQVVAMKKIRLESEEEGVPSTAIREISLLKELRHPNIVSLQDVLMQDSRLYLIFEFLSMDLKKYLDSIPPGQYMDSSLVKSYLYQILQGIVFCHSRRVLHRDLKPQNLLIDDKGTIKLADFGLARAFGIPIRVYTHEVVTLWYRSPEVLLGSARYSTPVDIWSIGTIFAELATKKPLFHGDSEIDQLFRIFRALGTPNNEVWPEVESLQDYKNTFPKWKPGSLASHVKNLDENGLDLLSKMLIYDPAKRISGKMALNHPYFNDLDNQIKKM
Sequence of Vascular endothelial growth factor receptor 2 (Homo sapiens) (P35968 whole entry): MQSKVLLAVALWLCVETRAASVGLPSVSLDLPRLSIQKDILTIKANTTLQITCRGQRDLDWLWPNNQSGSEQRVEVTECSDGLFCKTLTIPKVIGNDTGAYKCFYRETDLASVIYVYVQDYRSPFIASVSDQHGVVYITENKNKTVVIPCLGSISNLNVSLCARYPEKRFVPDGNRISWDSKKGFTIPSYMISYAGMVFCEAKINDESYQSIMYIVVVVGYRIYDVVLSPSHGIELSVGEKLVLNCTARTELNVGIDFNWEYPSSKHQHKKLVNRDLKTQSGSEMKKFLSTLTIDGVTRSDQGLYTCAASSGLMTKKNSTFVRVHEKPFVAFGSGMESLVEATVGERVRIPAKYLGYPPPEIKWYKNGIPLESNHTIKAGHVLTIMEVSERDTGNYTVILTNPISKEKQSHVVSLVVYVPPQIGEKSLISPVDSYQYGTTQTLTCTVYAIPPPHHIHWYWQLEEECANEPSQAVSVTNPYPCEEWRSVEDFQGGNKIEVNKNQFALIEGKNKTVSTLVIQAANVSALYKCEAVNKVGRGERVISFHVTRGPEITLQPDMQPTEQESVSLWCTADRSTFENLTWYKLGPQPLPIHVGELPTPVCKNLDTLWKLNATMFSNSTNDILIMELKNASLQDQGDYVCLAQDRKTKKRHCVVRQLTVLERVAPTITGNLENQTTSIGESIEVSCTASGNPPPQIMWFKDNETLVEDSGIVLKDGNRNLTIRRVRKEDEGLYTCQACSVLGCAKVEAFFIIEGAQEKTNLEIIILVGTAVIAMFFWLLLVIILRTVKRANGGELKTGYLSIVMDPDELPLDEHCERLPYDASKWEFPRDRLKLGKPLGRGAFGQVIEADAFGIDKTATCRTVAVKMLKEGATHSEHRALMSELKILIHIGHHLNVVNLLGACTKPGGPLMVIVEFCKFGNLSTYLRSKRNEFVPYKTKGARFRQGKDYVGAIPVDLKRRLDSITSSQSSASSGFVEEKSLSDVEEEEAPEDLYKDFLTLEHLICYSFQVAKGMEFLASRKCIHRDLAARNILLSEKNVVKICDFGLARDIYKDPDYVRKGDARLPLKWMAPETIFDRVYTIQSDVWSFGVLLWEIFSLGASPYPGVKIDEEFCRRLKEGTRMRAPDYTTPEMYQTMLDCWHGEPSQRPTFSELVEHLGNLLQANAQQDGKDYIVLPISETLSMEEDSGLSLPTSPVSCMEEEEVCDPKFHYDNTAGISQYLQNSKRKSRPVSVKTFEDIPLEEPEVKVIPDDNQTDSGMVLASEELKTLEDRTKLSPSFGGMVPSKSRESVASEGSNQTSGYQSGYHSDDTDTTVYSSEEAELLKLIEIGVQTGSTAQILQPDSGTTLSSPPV

Cc1cc(C(=O)N2CCN(c3ncnc4c3CN(Cc3ccccc3)CC4)CC2)c(C)n1C
inhibition [1]: 3%
inhibition [2]: 5%
inhibition [3]: 0%
inhibition [4]: 0%
inhibition [5]: 0%
inhibition [6]: 2%
inhibition [7]: 0%
inhibition [8]: 3%
inhibition [9]: 0%
inhibition [10]: 0%
inhibition [11]: 0%
inhibition [12]: 0%
inhibition [13]: 0%
inhibition [14]: 0%
inhibition [15]: 0%
inhibition [16]: 0%

COc1cccc(Nc2cc(N3CCC[C@H]3C(=O)NCCc3ccc(O)cc3)nc(N)n2)c1
inhibition [1]: 3%
inhibition [2]: 6%
inhibition [3]: 0%
inhibition [4]: 0%
inhibition [5]: 8%
inhibition [6]: 0%
inhibition [7]: 2%
inhibition [8]: 2%
inhibition [9]: 0%
inhibition [10]: 1%
inhibition [11]: 0%
inhibition [12]: 0%
inhibition [13]: 1%
inhibition [14]: 3%
inhibition [15]: 6%
inhibition [16]: 0%

Cc1cccc(N(C)c2cc(Nc3cccc(C(=O)NCc4ccncc4)c3)ncn2)c1
inhibition [1]: 20%
inhibition [2]: 53%
inhibition [3]: 0%
inhibition [4]: 0%
inhibition [5]: 8%
inhibition [6]: 5%
inhibition [7]: 0%
inhibition [8]: 3%
inhibition [9]: 3%
inhibition [10]: 0%
inhibition [11]: 100%
inhibition [12]: 7%
inhibition [13]: 19%
inhibition [14]: 20%
inhibition [15]: 19%
inhibition [16]: 0%

COC[C@@H]1CCCN1C(=O)C1CCCN1c1cc(Nc2cccc(Br)c2)ncn1 (stereo partly specified)
inhibition [1]: 4%
inhibition [2]: 7%
inhibition [3]: 0%
inhibition [4]: 0%
inhibition [5]: 0%
inhibition [6]: 3%
inhibition [7]: 0%
inhibition [8]: 2%
inhibition [9]: 0%
inhibition [10]: 0%
inhibition [11]: 0%
inhibition [12]: 0%
inhibition [13]: 0%
inhibition [14]: 5%
inhibition [15]: 0%
inhibition [16]: 0%

Cc1cccc(N(C)c2cc(N3CCN(CC(=O)Nc4nc(-c5ccccc5)cs4)CC3)ncn2)c1
inhibition [1]: 2%
inhibition [2]: 6%
inhibition [3]: 0%
inhibition [4]: 0%
inhibition [5]: 0%
inhibition [6]: 0%
inhibition [7]: 14%
inhibition [8]: 1%
inhibition [9]: 3%
inhibition [10]: 0%
inhibition [11]: 0%
inhibition [12]: 0%
inhibition [13]: 0%
inhibition [14]: 5%
inhibition [15]: 9%
inhibition [16]: 3%

CC(=O)CCCCC(=O)N1CCN(c2nccc(Oc3cccc(C)c3)n2)CC1
inhibition [1]: 10%
inhibition [2]: 1%
inhibition [3]: 0%
inhibition [4]: 0%
inhibition [5]: 10%
inhibition [6]: 0%
inhibition [7]: 1%
inhibition [8]: 4%
inhibition [9]: 0%
inhibition [10]: 0%
inhibition [11]: 0%
inhibition [12]: 0%
inhibition [13]: 8%
inhibition [14]: 4%
inhibition [15]: 14%
inhibition [16]: 1%

Cc1cccc(Nc2nccc(Nc3cccc(C(=O)NCc4ccc(N(C)C)cc4)c3)n2)c1
inhibition [1]: 1%
inhibition [2]: 11%
inhibition [3]: 0%
inhibition [4]: 4%
inhibition [5]: 0%
inhibition [6]: 0%
inhibition [7]: 0%
inhibition [8]: 6%
inhibition [9]: 0%
inhibition [10]: 1%
inhibition [11]: 0%
inhibition [12]: 0%
inhibition [13]: 0%
inhibition [14]: 17%
inhibition [15]: 11%
inhibition [16]: 4%

O=C(c1nc(SCc2ccc(Cl)cc2)n2ccccc12)N1CCN(c2ncnc3c2CN(Cc2ccccc2)CC3)CC1
inhibition [1]: 0%
inhibition [2]: 13%
inhibition [3]: 0%
inhibition [4]: 0%
inhibition [5]: 5%
inhibition [6]: 0%
inhibition [7]: 0%
inhibition [8]: 5%
inhibition [9]: 0%
inhibition [10]: 0%
inhibition [11]: 0%
inhibition [12]: 0%
inhibition [13]: 7%
inhibition [14]: 0%
inhibition [15]: 10%
inhibition [16]: 1%

Cc1cccc(N(C)c2cc(Nc3ccc(CC(=O)Nc4ccc5ncsc5c4)cc3)ncn2)c1
inhibition [1]: 4%
inhibition [2]: 18%
inhibition [3]: 0%
inhibition [4]: 22%
inhibition [5]: 57%
inhibition [6]: 0%
inhibition [7]: 22%
inhibition [8]: 1%
inhibition [9]: 0%
inhibition [10]: 0%
inhibition [11]: 87%
inhibition [12]: 0%
inhibition [13]: 7%
inhibition [14]: 15%
inhibition [15]: 40%
inhibition [16]: 3%

CN(CCc1ccccn1)C(=O)[C@@H]1CCCN1c1nccc(Nc2ccccc2)n1
inhibition [1]: 5%
inhibition [2]: 8%
inhibition [3]: 0%
inhibition [4]: 0%
inhibition [5]: 0%
inhibition [6]: 3%
inhibition [7]: 0%
inhibition [8]: 1%
inhibition [9]: 2%
inhibition [10]: 1%
inhibition [11]: 0%
inhibition [12]: 0%
inhibition [13]: 0%
inhibition [14]: 2%
inhibition [15]: 2%
inhibition [16]: 0%

Cc1cccc(N(C)c2cc(Nc3cccc(C(=O)N4CCCC5CCCCC54)c3)ncn2)c1 (stereo unspecified)
inhibition [1]: 4%
inhibition [2]: 13%
inhibition [3]: 0%
inhibition [4]: 0%
inhibition [5]: 0%
inhibition [6]: 2%
inhibition [7]: 8%
inhibition [8]: 2%
inhibition [9]: 1%
inhibition [10]: 6%
inhibition [11]: 84%
inhibition [12]: 0%
inhibition [13]: 2%
inhibition [14]: 8%
inhibition [15]: 0%
inhibition [16]: 0%

O=C(C1CCN(c2nccc(Nc3ccccc3)n2)CC1)N1CC[C@@H](O)C1
inhibition [1]: 5%
inhibition [2]: 8%
inhibition [3]: 0%
inhibition [4]: 0%
inhibition [5]: 0%
inhibition [6]: 0%
inhibition [7]: 6%
inhibition [8]: 4%
inhibition [9]: 0%
inhibition [10]: 0%
inhibition [11]: 0%
inhibition [12]: 0%
inhibition [13]: 0%
inhibition [14]: 0%
inhibition [15]: 4%
inhibition [16]: 4%

Nc1nc(N2CCOCC2)cc(N2CCC(C(=O)NCCc3ccc(O)cc3)CC2)n1
inhibition [1]: 5%
inhibition [2]: 6%
inhibition [3]: 0%
inhibition [4]: 0%
inhibition [5]: 8%
inhibition [6]: 0%
inhibition [7]: 0%
inhibition [8]: 3%
inhibition [9]: 0%
inhibition [10]: 2%
inhibition [11]: 0%
inhibition [12]: 0%
inhibition [13]: 4%
inhibition [14]: 3%
inhibition [15]: 7%
inhibition [16]: 0%

O=C(NC[C@@H]1CCCO1)c1cccc(Nc2nccc(Nc3ccc4ncsc4c3)n2)c1
inhibition [1]: 38%
inhibition [2]: 44%
inhibition [3]: 0%
inhibition [4]: 19%
inhibition [5]: 12%
inhibition [6]: 13%
inhibition [7]: 87%
inhibition [8]: 2%
inhibition [9]: 3%
inhibition [10]: 0%
inhibition [11]: 43%
inhibition [12]: 11%
inhibition [13]: 94%
inhibition [14]: 99%
inhibition [15]: 95%
inhibition [16]: 1%

Nc1nc(Nc2ccccc2)cc(N2CCC(C(=O)NCCc3ccccn3)CC2)n1
inhibition [1]: 17%
inhibition [2]: 0%
inhibition [3]: 0%
inhibition [4]: 0%
inhibition [5]: 12%
inhibition [6]: 0%
inhibition [7]: 0%
inhibition [8]: 0%
inhibition [9]: 6%
inhibition [10]: 0%
inhibition [11]: 0%
inhibition [12]: 0%
inhibition [13]: 0%
inhibition [14]: 1%
inhibition [15]: 1%
inhibition [16]: 0%

Nc1nc(Nc2ccc3ncsc3c2)cc(N2CCC[C@H]2C(=O)NCCc2cccc(I)c2)n1
inhibition [1]: 5%
inhibition [2]: 7%
inhibition [3]: 0%
inhibition [4]: 1%
inhibition [5]: 10%
inhibition [6]: 1%
inhibition [7]: 1%
inhibition [8]: 3%
inhibition [9]: 2%
inhibition [10]: 0%
inhibition [11]: 0%
inhibition [12]: 0%
inhibition [13]: 0%
inhibition [14]: 4%
inhibition [15]: 17%
inhibition [16]: 3%
